This is a sample that favours compounds with a hit; in the whole collection about 1.8% have one here.
HNF4A DNA FP: change in binding of human HNF4 alpha to DNA; P41235; HNF4a-FITC DNA binding, fluorescence polarization, 1 h; activity change, % at 10 µM; 0.3% of 360,000 active; AID 1224865; in the data active = activity change above about 30%, passing the limit was not always enough
SUMO HTRF inh: blocks human SUMOylation mediated by UBC9; inhibition, % at 35 µM; HTRF SUMOylation assay, SAE1/SAE2 + UBC9, in vitro; 0.36% of 290,000 active; in the data active = inhibition above about 50%, passing the limit was not always enough
CSN deneddyl inh: inhibitors of human CSN-mediated cullin deneddylation. 0.38% of 360,000 active. Q92905. Purified CSN, SCF-Nedd8-OG deneddylation, fluorescence polarization. inhibition, % at 12.5 µM;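 active = pattern-corrected inhibition above about 35%, with an unprinted fluorescence ratio check between 0.5 and 1.5, limit read from the data, passing the limit was not always enough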;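 note: 0% = enzyme with substrate and 100% = substrate without enzyme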
Target sequence (Q92905 whole entry, looked up, one chain of several): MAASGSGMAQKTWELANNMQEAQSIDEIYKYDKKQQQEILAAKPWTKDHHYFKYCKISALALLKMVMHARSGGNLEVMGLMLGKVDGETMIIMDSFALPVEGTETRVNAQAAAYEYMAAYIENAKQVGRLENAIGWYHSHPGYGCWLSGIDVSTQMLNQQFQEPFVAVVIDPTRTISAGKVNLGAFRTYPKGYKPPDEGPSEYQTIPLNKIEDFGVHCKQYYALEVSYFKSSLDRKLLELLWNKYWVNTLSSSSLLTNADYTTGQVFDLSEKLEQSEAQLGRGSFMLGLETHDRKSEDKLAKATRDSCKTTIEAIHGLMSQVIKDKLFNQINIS
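Test system: purified human Csn5 enzyme expressed in HEK293T cells. Amount: 0.24 nM enzyme. Reagent: SCFSkp2-Nedd8OG substrate at 10 nM final. Schedule: 90 min incubation of compound, enzyme and substrate at room temperature. Detection: fluorescence polarization. Read-out: % inhibition of substrate cleavage by Csn5.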
TPT1 inh: blocks Candida albicans tRNA 2'-phosphotransferase. recombinant caTPT1, FP RNA substrate dephosphorylation. AID 1962. 0.81% of 300,000 active. inhibition, % at 5 µM;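 active = inhibition above the mean of all tested compounds plus 3 SD, set per screening campaign, cut at about 24% in these data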;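 note: plate controls were DMSO alone for no effect and ferristatin control at 100 nM for full effect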
SENP1 inh: blocks the human SENP1 SUMO protease catalytic domain. Q9P0U3. recombinant SENP1 catalytic domain, CyPet-SUMO1-YPet FRET cleavage. inhibition, % at 10 µM. 0.21% of 360,000 active;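 active = inhibition at least 30% at 10 µM, raw YFP signal under a set limit, fluorescence ratio 0.5 to 1.5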;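 note: 0% = enzyme with DMSO and 100% = no enzyme wells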
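Material – human SENP1 catalytic domain · Input – SENP1 enzyme, 20 pM final · Compound dosing – single concentration of 10 µM compound, 0.5% DMSO final · Timing – enzyme reaction for 50 min at room temperature, dark · Measured by – FRET fluorescence in CFP and YFP emission channels · Control set – no-enzyme wells low, DMSO-plus-enzyme wells high control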
Rpn11 inh: Rpn11 (human) deubiquitinase inhibition; human 26S proteasome, Ub4-pepOG fluorescence polarization; 20S core pre-blocked with epoxomicin; O00487; 0.59% of 360,000 active; calls only at 20 µM;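 active = inhibition at 20 µM, scaled to each plate's controls, above about 33%, limit read from the data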
Target sequence (O00487 whole entry, looked up): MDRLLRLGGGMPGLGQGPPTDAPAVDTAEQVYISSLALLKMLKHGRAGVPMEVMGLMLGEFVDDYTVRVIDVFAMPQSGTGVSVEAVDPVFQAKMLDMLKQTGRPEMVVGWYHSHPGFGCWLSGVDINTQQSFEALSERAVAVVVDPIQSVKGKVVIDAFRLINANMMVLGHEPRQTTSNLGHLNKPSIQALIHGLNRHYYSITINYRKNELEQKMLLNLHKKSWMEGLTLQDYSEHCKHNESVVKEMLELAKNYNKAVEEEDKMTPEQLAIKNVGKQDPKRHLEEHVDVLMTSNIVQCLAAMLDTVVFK
Starred values were filed as active, the others as inactive; i = inactive; . = not tested or not shown; + = active, no number.

SMILES	HNF4A DNA FP	SUMO HTRF inh	CSN deneddyl inh	TPT1 inh	SENP1 inh	Rpn11 inh
Cc1ccc(S(=O)(=O)N/N=C/c2ccc(O)cc2O)cc1[N+](=O)[O-]	-0.6	-5.0	-1.0	-4.2	-3.5	i
C#CCOCCOCCOCCNc1nc(N2CCN(C(=O)CCCCCCCCCCNC(=O)Cn3cc(C[C@@H](C)O)nn3)CC2)nc(N2CCN(C(=O)CCCCCCCCCCNC(=O)[C@H](CCCCN)n3cc(CCCC(=O)O)nn3)CC2)n1	3.5	.	5.2	3.7	-18.3	i
CC(C)(C)c1ccc(OCCCC(=O)N2CCOCC2)cc1	8.6	12.4	0.0	-2.2	0.2	i
COc1ccc(C(=O)Nc2ccc(-c3nnn(CC(=O)N4CCN(C(=O)c5ccco5)CC4)n3)cc2)cc1	7.4	.	79.9*	1.7	-1.1	i
Nc1ccc2oc(-c3cccs3)nc2c1	2.4	56.0*	1.5	-0.5	11.2	i
Cc1ccc(Nc2c([N+](=O)[O-])ccc3c2=NC2(CCCCC2)N=3)cc1	2.1	-22.5	-2.2	-3.5	5.6	i
COc1ccc(C(=O)Nc2ccc(C(=O)NCCc3ccc(OC)c(OC)c3)cc2)cc1	-1.1	60.0*	-2.0	-0.1	2.8	i
CS(=O)(=O)N(CC(=O)N1CCN(Cc2ccccc2)CC1)Cc1ccccc1	-4.4	1.1	81.9*	-2.1	2.5	i
CCOC(=O)c1c(NC(=O)COC(=O)c2ccc(NC(=O)CC#N)cc2)sc(C(=O)NC)c1C	-15.3	.	40.4*	.	-17.9	i
Fc1cc(Cl)cc2ccc(-c3ccccc3)nc12	-1.3	.	103.3*	.	-0.1	i
O=C(O)CN1C(=O)/C(=C\c2ccccc2OCc2ccc(Cl)cc2)SC1=S	-4.7	-4.1	4.6	1.2	0.5	i
CNC(=S)NC1CC2CCCC(C1)N2Cc1ccccc1OC (stereo not given)	-2.2	4.2	8.6	-2.9	0.9	i
CC(=O)Oc1ccc(C(=O)Nc2cccc(C(=O)c3cccc(NC(=O)c4ccc(OC(C)=O)cc4)c3)c2)cc1	12.3	8.3	108.3*	-0.2	1.0	i
CC1(C(=O)NS(=O)(=O)Cc2cccc(Cl)c2)CCN1C(=O)Cc1cccs1 (stereo not given)	4.1	.	71.3*	.	1.4	i
COC(=O)c1ccccc1NC1=C/C(=N\S(=O)(=O)c2ccc(C(=O)O)cc2)c2ccccc2C1=O	-2.4	91.9*	16.1	-3.2	4.1	i
COc1ccc(CC2S/C(=N/N=C/c3ccccc3O)NC2=O)cc1 (stereo not given)	-3.1	58.2*	2.6	-1.2	0.3	i
Cc1noc(NS(=O)(=O)c2ccc(N/C=C\C(=O)c3ccc(Br)cc3)cc2)c1C	3.3	16.3	2.0	2.2	-53.6	i
CN1CCN(C(=O)C2=C[C@@H](c3coc4ccccc4c3=O)C[C@@H](OCc3ccc(CO)cc3)O2)CC1	2.0	-11.7	3.2	-0.5	-1.7	i
COc1ccc(-c2csc3nc(-c4ccc(C)cc4)oc(=O)c23)cc1OC	47.6*	4.3	-3.3	0.8	-17.6	i
CN(C)c1ccc(NC(=O)c2sc(SCC(=O)Nc3ccc(Br)cc3)nc2N)cc1	0.2	54.8*	3.1	-6.9	-1.3	i
Brc1cc2c(cc1CSc1ncccn1)OCO2	-0.1	8.4	0.5	0.5	0.2	i
Cc1cc(/C=N/n2c(COc3ccccc3)nc3ccccc3c2=O)c(O)c([N+](=O)[O-])c1	0.4	93.3*	-10.2	6.0	19.8	i
CCNc1nc(-c2cc(C)n(Cc3ccco3)c2C)cs1	-8.3	55.9*	27.2	-5.4	17.4	i
CCOC(=O)c1ccc(NC(=O)Nc2ccc3c4c(cccc24)C(=O)N3CC)cc1	67.6*	18.7	25.1	4.5	66.6	.
Cc1ccc(OCCC(=O)OCC(=O)c2c(N)n(C)c(=O)n(C)c2=O)cc1	-3.2	.	7.0	3.0	-0.6	i
SMILES	HNF4A DNA FP	SUMO HTRF inh	CSN deneddyl inh	TPT1 inh	SENP1 inh	Rpn11 inh
Cc1ccccc1Cn1c(=N)n(CC(=O)c2ccc([N+](=O)[O-])cc2)c2ccccc21	42.9*	13.1	5.1	-2.1	-20.2	.
COc1ccc2[nH]c(=O)c(C(c3nnnn3C(C)(C)C)N(Cc3ccco3)CC3CCCO3)cc2c1 (stereo not given)	-0.4	17.7	1.9	-3.5	-0.6	i
CSc1ccccc1NC(=O)CSCc1nc2sc(C)c(C)c2c(=O)[nH]1	4.8	.	0.7	16.0	20.7	i
N#Cc1c2nc3ccccc3nc2n2cc(NC(=O)c3ccc(F)cc3)ccc12	-45.0	.	-8.0	.	-28.8	i
CCc1ccc(NC(=O)Nc2cc(C(=O)NCC3CCCO3)ccc2N2CC3CC(C2)c2cccc(=O)n2C3)cc1 (stereo not given)	-2.5	.	-4.9	-1.5	1.4	i
N#CCCn1cc(/C=N/NC(N)=S)c(-c2ccccc2)n1	-2.9	8.2	106.6*	1.4	0.7	i
O=C(NCC1CCCO1)c1nc(Cn2ccc([N+](=O)[O-])n2)no1 (stereo not given)	-2.8	13.3	-0.4	-8.3	1.0	i
CCN(CC)Cc1c(O)ccc2c1O/C(=C\C=C\c1ccccc1)C2=O	44.9	28.1	37.3	11.8	-37.0	.
Nc1nc(SCC(=O)c2c(N)n(Cc3ccccc3)c(=O)[nH]c2=O)n[nH]1	-4.2	13.9	3.8	-1.5	1.6	i
Cc1onc(-c2ccccc2)c1C(=O)Nc1sc2c(c1C#N)CCC2	12.9	8.6	20.2	17.5	-29.3	i
COc1cccc(-n2nc3c(-n4ncc(C#N)c4N)nnc(C)c3c2C)c1	5.7	17.3	58.3*	0.7	1.7	i
CC(Sc1ncc(C#N)c(N)n1)C(=O)Nc1ccccc1 (stereo not given)	-0.5	-12.4	54.2*	2.4	-24.3	i
CC(C)N(C(=O)Nc1ccc2nccnc2c1)C(C)C	0.3	93.5*	-1.3	2.1	6.0	i
Cc1ccc(S(=O)(=O)/N=C2/C=C(Sc3ncn[nH]3)C(=O)c3ccccc32)c(C)c1	.	95.5*	.	2.2	.	.
O=C(c1ccco1)N1CCN(C(=O)C2CCN(S(=O)(=O)Cc3ccccc3)CC2)CC1	3.3	3.8	61.6*	-2.1	1.1	i
COc1ccccc1N1CCN(C(=O)c2ccc3nc(-c4ccco4)c(-c4ccco4)nc3c2)CC1	0.5	72.4*	-3.7	-0.6	-23.8	i
COc1ccc(NC(=S)NNc2ccc([N+](=O)[O-])cc2S(=O)(=O)Nc2ccc(C)cc2C)cc1	16.2	-6.2	9.5	9.6	42.1*	i
CCN(CC)c1ccc(/C=N/NC(=O)Cc2cccs2)cc1	2.0	2.8	5.3	-0.9	0.5	i
COc1cccc(OC(C)c2ccnc3nc(/N=C/N(C)C)nn23)c1 (stereo not given)	2.3	2.8	-2.0	0.2	0.7	i
CN=C(NC)SC1CC(=O)N(c2ccccc2)C1=O (stereo not given)	-0.4	3.1	3.6	1.6	-3.7	i
O=Cc1cn(CC(O)CN2CCCCC2)c2ccccc12 (stereo not given)	3.4	5.0	3.0	-0.9	-0.8	i
C[C@@H]1CN([C@@H](C)CO)C(=O)CCCn2nncc2CO[C@H]1CN(C)Cc1ccc2c(c1)OCO2	1.7	.	-5.2	.	-1.3	i
Cc1ccc2[nH]cc(/C=C/c3cc[n+](C)cc3)c2c1	95.0	26.1	89.2	.	-25.5	.
